From ChEMBL document CHEMBL4257452, “A mini-library system to investigate non-essential residues of lipid-phosphatidylserine (PS) binding peptide-peptoid hybrid PPS1” (Medchemcomm, 2017)
The source made the active and inactive calls. The rule behind the calls is not given here. Starred links: 1 amine or outer side, 2 acyl side, 3 side chain; linkers in the order of their positions; H or OH if unused. Positions of bridges follow the written chain, without caps; N, C: chain ends. Non-standard residues stand in square brackets, D forms with d. Residues, ends and D or L forms follow the SMILES beside them. Chains are numbered I, II in the order given. Gly(N-piperonyl) = O=C(O)CNCc1ccc2c(c1)OCO2; N(4-MeOBn)Gly = COc1ccc(CNCC(=O)O)cc1; X3 = CC(c1ccccc1)N(CC(=O)[*:2])[*:1]; Gly(NCH2CH2Ph) = O=C(O)CNCCc1ccccc1; Gly(N-(CH2)3OMe) = COCCCNCC(=O)O; Sar = CNCC(=O)O

Tested on: HCC4017
Experiment: Cytotoxicity against human HCC4017 cells assessed as reduction in cell viability at 20 uM after 24 hrs by MTS assay
Format: functional, cell-based
How it was run: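 HCC4017 cells (RPMI, 5% FBS) and HBEC-3KT normal lung cells (KSFM with recombinant human EGF and bovine pituitary extract) were plated at 10 000 cells/well in triplicate and left to adhere overnight. They were exposed to 1 or 20 μM compound for 24 h. MTS reagent was then added for 2 h and absorbance read at 490 nm. Viability is % of untreated control wells.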

Question: For `COc1ccc(CN(CC(=O)NC(CC(=O)O)C(=O)NC(CCCCN)C(=O)NC(CCCCN)C(=O)NC(CCSC)C(=O)NCCCCC(NC(=O)C(CCSC)NC(=O)C(CCCCN)NC(=O)C(CCCCN)NC(=O)C(CC(=O)O)NC(=O)CN(Cc2ccc(OC)cc2)C(=O)CN(C(=O)CN(Cc2ccc3c(c2)OCO3)C(=O)CNC(C)c2ccccc2)C(C)c2ccccc2)C(N)=O)C(=O)CN(C(=O)CN(Cc2ccc3c(c2)OCO3)C(=O)CNC(C)c2ccccc2)C(C)c2ccccc2)cc1` (stereo not given) (I: H-[X3][Gly(N-piperonyl)][X3][N(4-MeOBn)Gly]DKKMK-NH2 / II: H-[X3][Gly(N-piperonyl)][X3][N(4-MeOBn)Gly]DKKM; amide I:9-II:C; configuration not given here), which Activity is on record?
Answer: inactive

Question: With `COCCCN(CC(=O)NC(CCCCN)C(=O)NC(CCCCN)C(=O)NC(CCSC)C(=O)NCCCCC(NC(=O)C(CCSC)NC(=O)C(CCCCN)NC(=O)C(CCCCN)NC(=O)CN(CCCOC)C(=O)CN(Cc1ccc(OC)cc1)C(=O)CN(C(=O)CN(Cc1ccc2c(c1)OCO2)C(=O)CNC(C)c1ccccc1)C(C)c1ccccc1)C(N)=O)C(=O)CN(Cc1ccc(OC)cc1)C(=O)CN(C(=O)CN(Cc1ccc2c(c1)OCO2)C(=O)CNC(C)c1ccccc1)C(C)c1ccccc1` (stereo not given) (I: H-[X3][Gly(N-piperonyl)][X3][N(4-MeOBn)Gly][Gly(N-(CH2)3OMe)]KKMK-NH2 / II: H-[X3][Gly(N-piperonyl)][X3][N(4-MeOBn)Gly][Gly(N-(CH2)3OMe)]KKM; amide I:9-II:C; configuration not given here) as the molecule, how does the Activity read?
Answer: Active

Question: With `COc1ccc(CN(CC(=O)N(C)CC(=O)NC(CCCCN)C(=O)NC(CCCCN)C(=O)NC(CCSC)C(=O)NCCCCC(NC(=O)C(CCSC)NC(=O)C(CCCCN)NC(=O)C(CCCCN)NC(=O)CN(C)C(=O)CN(Cc2ccc(OC)cc2)C(=O)CN(C(=O)CN(Cc2ccc3c(c2)OCO3)C(=O)CNC(C)c2ccccc2)C(C)c2ccccc2)C(N)=O)C(=O)CN(C(=O)CN(Cc2ccc3c(c2)OCO3)C(=O)CNC(C)c2ccccc2)C(C)c2ccccc2)cc1` (stereo not given) (I: H-[X3][Gly(N-piperonyl)][X3][N(4-MeOBn)Gly][Sar]KKMK-NH2 / II: H-[X3][Gly(N-piperonyl)][X3][N(4-MeOBn)Gly][Sar]KKM; amide I:9-II:C; configuration not given here) as the molecule, how does the Activity read?
Answer: Active

Question: `COc1ccc(CN(CC(=O)NC(Cc2ccc(O)cc2)C(=O)NC(CCCCN)C(=O)NC(CCCCN)C(=O)NC(CCSC)C(=O)NCCCCC(NC(=O)C(CCSC)NC(=O)C(CCCCN)NC(=O)C(CCCCN)NC(=O)C(Cc2ccc(O)cc2)NC(=O)CN(Cc2ccc(OC)cc2)C(=O)CN(C(=O)CN(Cc2ccc3c(c2)OCO3)C(=O)CNC(C)c2ccccc2)C(C)c2ccccc2)C(N)=O)C(=O)CN(C(=O)CN(Cc2ccc3c(c2)OCO3)C(=O)CNC(C)c2ccccc2)C(C)c2ccccc2)cc1` (stereo not given) (I: H-[X3][Gly(N-piperonyl)][X3][N(4-MeOBn)Gly]YKKMK-NH2 / II: H-[X3][Gly(N-piperonyl)][X3][N(4-MeOBn)Gly]YKKM; amide I:9-II:C; configuration not given here) was tested. Which Activity did it give?
Answer: Active

Question: With `COc1ccc(CN(CC(=O)N(CCc2ccccc2)CC(=O)NC(CCCCN)C(=O)NC(CCCCN)C(=O)NC(CCSC)C(=O)NCCCCC(NC(=O)C(CCSC)NC(=O)C(CCCCN)NC(=O)C(CCCCN)NC(=O)CN(CCc2ccccc2)C(=O)CN(Cc2ccc(OC)cc2)C(=O)CN(C(=O)CN(Cc2ccc3c(c2)OCO3)C(=O)CNC(C)c2ccccc2)C(C)c2ccccc2)C(N)=O)C(=O)CN(C(=O)CN(Cc2ccc3c(c2)OCO3)C(=O)CNC(C)c2ccccc2)C(C)c2ccccc2)cc1` (stereo not given) (I: H-[X3][Gly(N-piperonyl)][X3][N(4-MeOBn)Gly][Gly(NCH2CH2Ph)]KKMK-NH2 / II: H-[X3][Gly(N-piperonyl)][X3][N(4-MeOBn)Gly][Gly(NCH2CH2Ph)]KKM; amide I:9-II:C; configuration not given here) as the molecule, how does the Activity read?
Answer: Active
